Measured values as given in ChEMBL document CHEMBL3734694, “Design, synthesis, and anticancer evaluation of long-chain alkoxylated mono-carbonyl analogues of curcumin” (Eur J Med Chem, 2015).
≈ marks a conversion by molar mass, not a printed value. Calls of active or inactive are those of the source. The rule behind the calls is not given here.

Legend:
[1] = Cytotoxicity against human SW620 cells assessed as inhibition of cell proliferation at 10 uM incubated for 72 hrs by MTS assay; type: functional; conditions: SW-620, 72 h
How it was run: (§1)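 Single-concentration MTS screen at 10 μM. Cells in RPMI-1640 with 10% FBS, seeded at 4000 cells/well in triplicate, attached overnight, then exposed for 72 h at 37°C, 5% CO2. MTS for 4 h; absorbance 490 nm. Reported as % inhibition.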

[2] = Cytotoxicity against human SW620 cells assessed as inhibition of cell proliferation incubated for 72 hrs by MTS assay; type: functional, cell-based; conditions: SW-620, 72 h
How it was run: (§2)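 Cells in RPMI-1640 with 10% heat-inactivated FBS at 37°C, 5% CO2. Seeded at 4000 cells/well in triplicate and attached overnight. Exposed to various concentrations for 72 h. MTS added for a further 4 h; absorbance at 490 nm. IC50 = concentration for 50% growth inhibition, as mean ± SEM of three independent tests.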

SGC-7901 [3] = assay: Induction of apoptosis in human SGC7901 cells assessed as necrotic cells and late apoptotic cells incubated for 30 hrs by PI and Annexin V-FITC-based flow cytometric analysis; type: functional, cell-based
How it was run: (§3)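 SGC7901 cells grown to 80% confluency in 6-well plates, then treated 30 h with 2.5, 5 or 10 μM. DMSO negative control. Cells washed in ice-cold PBS and stained with FITC-Annexin V and PI in binding buffer. Read by flow cytometry: UR = necrotic/late apoptotic, LR = early apoptotic. Three separate experiments.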

[4] = Cytotoxicity against human MGC803 cells assessed as inhibition of cell proliferation incubated for 72 hrs by MTS assay; type: functional, cell-based; conditions: MGC-803, 72 h; how it was run: as §2
SGC-7901 [5] = assay: Induction of apoptosis in human SGC7901 cells assessed as increase in cleaved PARP incubated for 24 hrs by immunoblotting; type: functional, cell-based
How it was run: (§4)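 SGC7901 cells treated 24 h at 2.5, 5 or 10 μM. Lysed on ice for 30 min; 60 µg protein run on 10% SDS-PAGE and transferred to PVDF. Blocked in 5% milk. Primary antibodies (cleaved PARP, pro-caspase-3, Bcl-2) overnight at 4°C, HRP secondary 1:300 for 1 h at room temperature. ECL detection. Three experiments.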

SGC-7901 [6] = assay: Induction of apoptosis in human SGC7901 cells assessed as decrease in BCL2 expression at 2.5 to 10 uM incubated for 24 hrs by immunoblotting; type: functional, cell-based; how it was run: as §4
[7] = Cytotoxicity against human GES-1 cells assessed as inhibition of cell proliferation incubated for 72 hrs by MTS assay; type: functional, cell-based; conditions: GES1, 72 h; how it was run: as §2
[8] = Solubility of compound in water
SGC-7901 [9] = assay: Induction of apoptosis in human SGC7901 cells assessed as decrease in procaspase-3 fragments at 2.5 to 10 uM incubated for 24 hrs by immunoblotting; type: functional, cell-based; how it was run: as §4
CT26 [10] = assay: Cytotoxicity against mouse CT26 cells at 10 uM assessed as inhibition of cell proliferation incubated for 72 hrs by MTS assay; type: functional; conditions: CT26, 72 h; how it was run: as §1
[11] = Cytotoxicity against human SGC7901 cells assessed as inhibition of cell proliferation at 10 uM incubated for 72 hrs by MTS assay; type: functional; conditions: SGC-7901, 72 h; how it was run: as §1
[12] = Cytotoxicity against human MGC803 cells assessed as inhibition of cell proliferation at 10 uM incubated for 72 hrs by MTS assay; type: functional; conditions: MGC-803, 72 h; how it was run: as §1
[13] = Cytotoxicity against human SGC7901 cells assessed as inhibition of cell proliferation incubated for 72 hrs by MTS assay; type: functional, cell-based; conditions: SGC-7901, 72 h; how it was run: as §2
CT26 [14] = assay: Cytotoxicity against mouse CT26 cells assessed as inhibition of cell proliferation incubated for 72 hrs by MTS assay; type: functional, cell-based; conditions: CT26, 72 h; how it was run: as §2
Mus musculus [15] = assay: Toxicity in po dosed nude mouse xenografted with human SGC7901 cells assessed as drug tolerability by measuring clinical parameters at 50 and 100 mg/kg, po qd for 23 days; type: organism-based, SGC-7901; conditions: in vivo, 552 h
How it was run: (§5)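 Female nude mice (8 weeks) bearing s.c. SGC7901 tumours (10 million cells injected) of about 40 mm³. Given 0.5% CMCNA vehicle or 50 or 100 mg/kg/day orally for 23 consecutive days. Observed daily. Body weights monitored for the duration of the study.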

SGC-7901 [16] = assay: Antitumor activity against human SGC7901 cells xenografted in nude mouse assessed as decrease cell proliferation at 50 and 100 mg/kg, po qd for 23 days by Ki67 staining-based immunohistochemistry; type: functional, organism-based
How it was run: (§6)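 Female nude mice, eight weeks old, injected s.c. with 10 million SGC7901 cells. At about 40 mm³, randomized to 0.5% CMCNA vehicle or daily oral dosing for 23 consecutive days. Tumour halves fixed in 4% paraformaldehyde. 5 μm sections, citrate antigen retrieval. Primary antibody overnight at 4°C (anti-Ki67 1:50, cleaved caspase-3 1:100), then HRP secondary 1:100 for 2 h at 37°C. DAB stain, hematoxylin counterstain.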

Mus musculus [17] = assay: Toxicity in po dosed nude mouse xenografted with human SGC7901 cells assessed as loss of body weight at 50 and 100 mg/kg, po qd for 23 days; type: organism-based, SGC-7901; conditions: in vivo, 552 h; how it was run: as §5
SGC-7901 [18] = assay: Antitumor activity against human SGC7901 cells xenografted in nude mouse assessed as increase in cleaved caspase-3 at 50 and 100 mg/kg, po qd for 23 days by DAB substrate-chromogen staining-based immunohistochemistry; type: functional, organism-based; how it was run: as §6
SGC-7901 [19] = assay: Induction of apoptosis in human SGC7901 at 10 uM incubated for 30 hrs by PI and Annexin V-FITC-based flow cytometric analysis; type: functional; how it was run: as §3
[20] = Antitumor activity against human SGC7901 cells xenografted in nude mouse at 100 mg/kg, po qd for 23 days; type: functional; conditions: SGC-7901, po, 552 h
How it was run: (§7)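 SGC7901 xenograft: female nude mice, 8 weeks old, given 10 million cells s.c. At about 40 mm³, randomized to 0.5% CMCNA vehicle or oral daily doses for 23 consecutive days. Calipers every 2 days; volume = π/6 × large diameter × (small diameter)². %ΔT/ΔC determined. Tumours weighed after sacrifice on the final day. Mean ± SEM; Student's t-test.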

SGC-7901 [21] = assay: Antitumor activity against human SGC7901 cells xenografted in po dosed nude mouse assessed as decrease in tumor weight administered as once daily for 23 days; type: functional, organism-based; how it was run: as §7

CCN(CC)CCCOc1ccc(/C=C2\CCC/C(=C\c3ccc(OCCCN(CC)CC)c(OC)c3)C2=O)cc1OC
inhibition at 10 µM [1]: 82.6% | IC50 [2]: 0.99 µM | Activity (SGC-7901 [3]): Dose-dependent effect | IC50 [4]: 1.72 µM | Activity (SGC-7901 [5]): Dose-dependent effect | Activity (SGC-7901 [6]): Active | IC50 [7]: 3.45 µM | solubility [8]: 21.6 µg/mL (≈ 36.5 µM) | Activity (SGC-7901 [9]): Active | inhibition at 10 µM (CT26 [10]): 91.9% | inhibition at 10 µM [11]: 78% | inhibition at 10 µM [12]: 80.4% | IC50 [13]: 1.7 µM | IC50 (CT26 [14]): 2.06 µM

COc1cc(/C=C/C(=O)/C=C/c2cccc(OC)c2OC)ccc1OCCCN1CCOCC1
inhibition at 10 µM [1]: 82.1% | IC50 [2]: 1.02 µM | Activity (SGC-7901 [3]): inactive | IC50 [4]: 2.49 µM | Activity (SGC-7901 [5]): inactive | IC50 [7]: 2.77 µM | solubility [8]: 114 µg/mL (≈ 243 µM) | Activity (SGC-7901 [9]): Active | inhibition at 10 µM (CT26 [10]): 88.9% | inhibition at 10 µM [11]: 73.7% | inhibition at 10 µM [12]: 77.6% | IC50 [13]: 1.84 µM | IC50 (CT26 [14]): 2.38 µM

COc1ccccc1/C=C/C(=O)/C=C/c1ccc(OCCCN2CCOCC2)c(OC)c1
Activity (Mus musculus [15]): Non-toxic | inhibition at 10 µM [1]: 105% | IC50 [2]: 1.22 µM | Activity (SGC-7901 [16]): Active | Activity (SGC-7901 [3]): Dose-dependent effect | Activity (Mus musculus [17]): Non-toxic | IC50 [4]: 2.18 µM | Activity (SGC-7901 [18]): Active | Activity (SGC-7901 [5]): Dose-dependent effect | Activity (SGC-7901 [6]): Active | IC50 [7]: 2.62 µM | solubility [8]: 21.2 µg/mL (≈ 48.5 µM) | Activity (SGC-7901 [9]): Active | inhibition at 10 µM (CT26 [10]): 104% | inhibition at 10 µM [11]: 75.3% | inhibition at 10 µM [12]: 80.3% | IC50 [13]: 1.91 µM | Activity (SGC-7901 [19]): 50% | inhibition in vivo at 100 mg/kg [20]: 48% | inhibition (SGC-7901 [21]): Dose-dependent effect | IC50 (CT26 [14]): 2.56 µM

COc1cc(/C=C2\CC/C(=C\c3ccc(OCCCn4ccnc4)c(OC)c3)C2=O)ccc1OCCCn1ccnc1
inhibition at 10 µM [1]: 93.5% | IC50 [2]: 0.95 µM | IC50 [4]: 2.46 µM | IC50 [7]: 7.09 µM | solubility [8]: 3.63 µg/mL (≈ 6.38 µM) | inhibition at 10 µM (CT26 [10]): 101% | inhibition at 10 µM [11]: 76.8% | inhibition at 10 µM [12]: 16.3% | IC50 [13]: 0.89 µM | IC50 (CT26 [14]): 0.36 µM

COc1cc(/C=C2\CCC/C(=C\c3ccc(OCCCN4CCOCC4)c(OC)c3)C2=O)ccc1OCCCBr
inhibition at 10 µM [1]: 72.7% | IC50 [2]: 5.64 µM | IC50 [4]: 10.2 µM | IC50 [7]: 10 µM | inhibition at 10 µM (CT26 [10]): 65.2% | inhibition at 10 µM [11]: 61.9% | inhibition at 10 µM [12]: 51.2% | IC50 [13]: 11 µM | IC50 (CT26 [14]): 10.5 µM

COc1cc(/C=C2\CC/C(=C\c3ccc(OCCCN4CCCCC4)c(OC)c3)C2=O)ccc1OCCCN1CCCCC1
inhibition at 10 µM [1]: 83.8% | IC50 [2]: 0.39 µM | IC50 [4]: 0.68 µM | IC50 [7]: 0.67 µM | solubility [8]: 4.11 µg/mL (≈ 6.82 µM) | inhibition at 10 µM (CT26 [10]): 91.9% | inhibition at 10 µM [11]: 84.2% | inhibition at 10 µM [12]: 86.6% | IC50 [13]: 0.44 µM | IC50 (CT26 [14]): 0.18 µM

COc1ccc(/C=C2\CCC/C(=C\c3ccc(OCCCN4CCOCC4)c(OC)c3)C2=O)cc1OC
inhibition at 10 µM [1]: 83.6% | IC50 [2]: 3.81 µM | IC50 [4]: 8.61 µM | IC50 [7]: 8.17 µM | inhibition at 10 µM (CT26 [10]): 86.5% | inhibition at 10 µM [11]: 86.4% | inhibition at 10 µM [12]: 89.8% | IC50 [13]: 2.87 µM | IC50 (CT26 [14]): 2.99 µM

COc1cc(/C=C2\CCC/C(=C\c3ccc(OCCCn4ccnc4)c(OC)c3)C2=O)ccc1OCCCn1ccnc1
inhibition at 10 µM [1]: 82.4% | IC50 [2]: 2.79 µM | IC50 [4]: 2.21 µM | IC50 [7]: 2.87 µM | inhibition at 10 µM (CT26 [10]): 90.9% | inhibition at 10 µM [11]: 85% | inhibition at 10 µM [12]: 88.5% | IC50 [13]: 3.38 µM | IC50 (CT26 [14]): 3.59 µM

COc1cc(/C=C2\CCC/C(=C\c3ccc(OCCBr)c(OC)c3)C2=O)ccc1OCCBr
inhibition at 10 µM [1]: 66.3% | IC50 [2]: 6.26 µM | IC50 [4]: 7.72 µM | IC50 [7]: 3.56 µM | inhibition at 10 µM (CT26 [10]): 77.3% | inhibition at 10 µM [11]: 69.2% | inhibition at 10 µM [12]: 58.4% | IC50 [13]: 6.26 µM | IC50 (CT26 [14]): 9.85 µM

COc1cc(/C=C2\CCC/C(=C\c3ccc(OCCCN4CCN(C)CC4)c(OC)c3)C2=O)ccc1OCCCN1CCN(C)CC1
inhibition at 10 µM [1]: 86.7% | IC50 [2]: 1.04 µM | IC50 [4]: 1.94 µM | IC50 [7]: 3.27 µM | inhibition at 10 µM (CT26 [10]): 109% | inhibition at 10 µM [11]: 84.8% | inhibition at 10 µM [12]: 77.5% | IC50 [13]: 1.88 µM | IC50 (CT26 [14]): 2.01 µM

COc1cc(/C=C2\CCC/C(=C\c3ccc(OCCCN4CCOCC4)c(OC)c3)C2=O)ccc1OCCCN1CCOCC1
inhibition at 10 µM [1]: 85.7% | IC50 [2]: 1.98 µM | IC50 [4]: 2.06 µM | IC50 [7]: 3.02 µM | inhibition at 10 µM (CT26 [10]): 93.3% | inhibition at 10 µM [11]: 81.8% | inhibition at 10 µM [12]: 78.1% | IC50 [13]: 4.96 µM | IC50 (CT26 [14]): 2.69 µM
